Results collected from several papers.
Target: Serine/threonine-protein kinase 3 (STK3, Homo sapiens, UniProt Q13188)
Sequence (Q13188 1-491, as in one of the studies): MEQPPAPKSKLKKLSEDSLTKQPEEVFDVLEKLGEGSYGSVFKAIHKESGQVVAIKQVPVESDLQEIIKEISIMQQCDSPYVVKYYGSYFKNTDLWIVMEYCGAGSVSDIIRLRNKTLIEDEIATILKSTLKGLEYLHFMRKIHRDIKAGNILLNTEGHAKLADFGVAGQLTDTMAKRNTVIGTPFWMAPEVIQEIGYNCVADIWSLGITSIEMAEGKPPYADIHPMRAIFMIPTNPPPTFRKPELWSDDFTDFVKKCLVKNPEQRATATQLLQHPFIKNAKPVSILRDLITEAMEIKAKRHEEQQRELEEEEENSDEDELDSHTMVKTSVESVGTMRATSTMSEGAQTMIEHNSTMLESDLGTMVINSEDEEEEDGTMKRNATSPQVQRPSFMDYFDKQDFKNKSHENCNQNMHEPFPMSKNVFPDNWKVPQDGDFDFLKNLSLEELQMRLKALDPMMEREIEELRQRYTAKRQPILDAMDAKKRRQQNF

Nc1ncnc2occ(-c3ccc(NC(=O)Nc4cc(C(F)(F)F)ccc4F)cc3)c12 — remaining signal (cell-free assay; inhibitor; 20 µM): 6.6%
CC(C)(O)[C@H]1CC[C@H](Nc2ccc3ncc(-c4cccc(C(F)(F)F)c4)n3n2)CC1 — remaining activity (enzyme activity; inhibitor; 1 µM): 73.9%
Cc1ccc(NC(=O)c2ccc(CN3CCN(C)CC3)cc2)cc1Nc1nc(-c2cccnc2)cs1 — remaining signal (cell-free assay; 0.5 µM): 94.4%
Cn1c2c(c3ccc(Cl)c(Cl)c31)C(C#N)C1(CCCC1)NC2=O (stereo not shown) — ΔTm (thermal stability; DSF; 10 µM): 0.4 °C
CNC(=O)c1cc(Oc2ccc(NC(=O)Nc3ccc(Cl)c(C(F)(F)F)c3)cc2)ccn1 — inhibition (cell-free assay; inhibitor; 0.3 µM): 7%
CC1=C(C#N)C(c2ccc3c(c2)c(NC(=O)c2ccccc2C)nn3C)C(C#N)=C(C)N1 — remaining binding (cell-free assay; competition with immobilised ligand; 1 µM): 100%
N#CCCc1ccc2c(c1)-c1[nH]c3ccc([N+](=O)[O-])cc3c1CC(=O)N2 — remaining signal (cell-free assay; 0.5 µM): 40.9%
NS(=O)(=O)c1cc(NC(=O)C2(c3ccccc3Cl)CC2)ccc1Oc1cccc(Cl)c1 — remaining binding (cell-free assay; competition with immobilised ligand; 1 µM): 94%
CC(C)(C)c1nc(-c2cccc(NS(=O)(=O)c3c(F)cccc3F)c2F)c(-c2ccnc(N)n2)s1 — remaining activity (enzyme activity; inhibitor; radiometric; 1 µM): 94%
Oc1cccc(-c2nc(N3CCOCC3)c3oc4ncccc4c3n2)c1 — remaining activity (enzyme activity; inhibitor; 10 µM): 115%
Nc1nc(Nc2ccccc2)sc1C(=O)c1c(F)cccc1F — remaining activity (enzyme activity; inhibitor; 10 µM): 40%
CN(C)C(=O)Cn1cc(-c2nc(C3(c4ccc(-c5cnc(N)nc5)cc4)CC3)no2)cn1 — remaining binding (cell-free assay; competition with immobilised ligand; 1 µM): 100%
Cn1c2c(c3ccccc31)C(C#N)C(C)(C)NC2=O (stereo not shown) — ΔTm (thermal stability; DSF; 10 µM): -0.5 °C
O=C(Nc1cnn(-c2csc(C(=O)NC3COC3)c2)c1)Nc1c(F)cccc1Cl — remaining activity (enzyme activity; inhibitor; 5 µM): 93.2%
Cn1c2c(c3ccc(Cl)c(Cl)c31)C(C#N)C1(CCNCC1)NC2=O (racemic) — ΔTm (thermal stability; DSF; 10 µM): 0.3 °C
COc1cc(Nc2cnc(C#N)c(O[C@H](C)CN(C)C)n2)ncc1-c1cnn(C)c1 — remaining activity (enzyme activity; inhibitor; radiometric; 1 µM): 67%
Cn1nc(C(F)(F)F)cc1-c1cnc(N2CCc3cc(S(=O)(=O)Nc4c(F)cc(Cl)cc4F)cc(N4CCCC4=O)c32)nc1 — remaining binding (cell-free assay; competition with immobilised ligand; 1 µM): 90%
CN1CC(Oc2cnc(C#N)cc2-c2ccn3nc(NC(=O)C4CC4)cc3c2)C1 — inhibition (enzyme activity; inhibitor; 1 µM): 4%
CCCS(=O)(=O)Nc1ccc(F)c(C(=O)c2c[nH]c3ncc(-c4ccc(Cl)cc4)cc23)c1F — inhibition (enzyme activity; inhibitor; 1 µM): < 10%
